Source: PubChem
Hits are enriched below; roughly 1.7% of the tested compounds scored in any of these assays.
LANA DNA inh: KSHV C-LANA DNA binding inhibition | MBP-C-LANA/FAM-LBS DNA binding, fluorescence polarization | inhibition, % at 9 µM | 340,000 tested, 0.078% active;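 active = highest replicate inhibition at or above 60% at 9 µM, even if other replicates fall short; inactive = all replicates below 60% inhibition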
CAL PDZ FP-1: human CAL PDZ-peptide interaction inhibition. Q9HD26. purified CAL PDZ, TMR-peptide fluorescence polarization, 1 h. inhibition, % at 20 µM. 330,000 tested, 0.02% active;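 active = highest replicate inhibition of at least 40%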
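material = purified tagged CAL PDZ domain construct (CerCALP) | buffer or medium = sodium phosphate/NaCl buffer pH 7.4 with TCEP, IgG, Thesit | reagent = TMR-labelled reporter peptide T*-PRC34 bound in PDZ groove | incubation = 1 h room-temperature incubation prior to read | measured by = fluorescence polarization (mP) | evaluation = percent inhibition from loss of millipolarization | control set = unlabelled peptide and DMSO controls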
A3A deaminase: human APOBEC3A DNA deaminase inhibition. P31941. recombinant A3A, FAM/TAMRA ssDNA deamination fluorescence. inhibition, % at 20 µM. 330,000 tested, 0.41% active. AID 493011;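 active = at least 40% inhibition at 20 µM here, with at most 30% in a related deaminase screen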
Target sequence (P31941 whole entry, looked up): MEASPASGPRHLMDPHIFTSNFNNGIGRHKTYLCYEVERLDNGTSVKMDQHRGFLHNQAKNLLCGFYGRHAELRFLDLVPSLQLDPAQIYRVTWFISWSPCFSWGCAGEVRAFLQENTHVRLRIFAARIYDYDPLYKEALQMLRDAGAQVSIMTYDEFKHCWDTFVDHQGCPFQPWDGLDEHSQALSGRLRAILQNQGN
A3G deaminase: inhibitors of human APOBEC3G DNA deaminase. Q9HC16. recombinant A3G, ssDNA deamination FAM/TAMRA fluorescence. inhibition, % at 20 µM. 330,000 tested, 0.28% active;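 active = inhibition of at least 40% at 20 µM, with no more than 30% in the related APOBEC3A deaminase screen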
CAL PDZ FP-2: CAL PDZ (human) peptide binding inhibition. Q9HD26. purified CAL PDZ, TMR-peptide fluorescence polarization, 1 h. inhibition, % at 24.9 µM. 300,000 tested, 0.92% active. AID 602252;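 active = mean inhibition of at least 30% with at least half of replicates also reaching 30%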
Keap1-Nrf2 PPI: Keap1-Nrf2 (human) interaction inhibition; inhibition, % at 9.4 µM; Q14145; Keap1 Kelch-Nrf2 peptide fluorescence polarization, 1536-well; 340,000 tested, 0.15% active; in the data active = inhibition above about 12%;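 also: human Keap1 Kelch domain with fluorescein labeled Nrf2 9mer peptide probe; higher means more block of Keap1 binding to Nrf2 peptide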
APOBEC3G confirm: APOBEC3G (human) deaminase inhibition, confirmed | shares compounds with A3G deaminase | recombinant A3G ssDNA deaminase, UDG/FAM-TAMRA fluorescence | inhibition, % at 20 µM | 890 tested, 72% active | AID 493152;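 active = inhibition reaching a set limit in any replicate at 20 µM, the limit being 80% of the first screen's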
UDG ctr A3G: E. coli UDG inhibition in APOBEC3G counter-screen | AID 504715 | UDG counterscreen, FAM/TAMRA oligo fluorescence | inhibition, % at 20 µM | shares compounds with A3G deaminase | 710 tested, under 10 active;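 active = compounds giving 40% or more inhibition at 20 µM in any one of the three replicates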;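 also: inhibitors lower the FAM signal released by uracil excision and alkaline cleavage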
Target sequence (P12295 whole entry, looked up): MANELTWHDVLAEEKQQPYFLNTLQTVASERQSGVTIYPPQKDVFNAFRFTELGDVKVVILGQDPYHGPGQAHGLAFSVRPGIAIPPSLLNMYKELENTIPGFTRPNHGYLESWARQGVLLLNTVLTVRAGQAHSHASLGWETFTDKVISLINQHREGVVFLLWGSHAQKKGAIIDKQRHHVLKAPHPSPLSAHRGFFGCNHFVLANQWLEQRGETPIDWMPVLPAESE
Each line names hits and unclear results; the compound was inactive in the other large screens (follow-up assays come after a bar, where shown).

CCCn1c(=O)c2ccccc2n2c(=S)[nH]nc12	A3G deaminase 53.4 | APOBEC3G confirm 69.0 | UDG ctr A3G inactive
CCc1ccc(-n2c(C)n[nH]c2=S)cc1	A3G deaminase 56.4 | APOBEC3G confirm 61.3 | UDG ctr A3G inactive
O=C(/C=C/c1ccc(O)c([N+](=O)[O-])c1)c1ccc2ccccc2c1	none
CC(C)(C)c1ccc(C(=O)Nc2ccc(N3CCOCC3)cc2)cc1	none
COc1cc2nc(NC(=O)c3ccc(F)cc3Cl)sc(=O)c2cc1OC	none
CCCCn1c(Cc2ccccc2)n[nH]c1=S	none
CC(=O)c1sc2nsc(SCCN3CCOCC3)c2c1N	A3G deaminase 62.4 (no result: LANA DNA inh, CAL PDZ FP-1, CAL PDZ FP-2, Keap1-Nrf2 PPI) | APOBEC3G confirm 59.1 | UDG ctr A3G inactive
Cc1ccc(CC(=S)N2CCOCC2)cc1	none
O=C1CC(c2ccc(O)cc2)Oc2ccccc21 (centres undefined)	none
CCc1c(C)[nH]c2ccc(OC)cc2c1=S	A3G deaminase 44.0 | APOBEC3G confirm inactive | UDG ctr A3G inactive
COc1ccccc1C(=O)Nc1cc(Cl)ccc1O	none
CCN1CCN(c2ccc(S(=O)(=O)N3CCCCC3)cc2NC(=O)c2ccc(F)cc2)CC1	none
Cc1nnn(-c2nonc2N)c1C(=O)N/N=C/c1ccccc1O	A3G deaminase 44.3 | APOBEC3G confirm 40.1 | UDG ctr A3G inactive
Cc1cc(-c2nsc(=O)o2)c(S(C)(=O)=O)s1	A3G deaminase 65.8 | APOBEC3G confirm 69.2
Cc1ccc(C(=O)NCc2ccc3c(c2)OCO3)cc1C	none
CC(=O)N/C(=C/c1ccccc1)C(=O)NC(Cc1ccccc1)C(=O)O (centres undefined)	A3G deaminase 42.6 | APOBEC3G confirm inactive
O=c1c2c([N+](=O)[O-])cc([N+](=O)[O-])cc2sn1-c1ccc(Br)cc1	A3G deaminase 74.9 | APOBEC3G confirm 72.2
CCOC(=O)c1c(C)[nH]c(C(=O)OCC(=O)NCc2ccc(OC)c(OC)c2)c1C	none
Cc1ccc(NC(=O)c2cc(-c3ccc(C)o3)nc3ccccc23)cc1	none
COc1ccc(-n2c(C)nnc2SCC(=O)N2CCOCC2)cc1	none (no result: CAL PDZ FP-1)
Cn1c(=O)c2ccccc2n2c(=S)[nH]nc12	A3G deaminase 44.3 | APOBEC3G confirm 70.1 | UDG ctr A3G inactive
COc1ccc(NC(=O)CN(C)C(=O)c2cccc(S(=O)(=O)Nc3ccc(OC)cc3)c2)cc1	A3G deaminase 49.2 (no result: CAL PDZ FP-2) | APOBEC3G confirm inactive | UDG ctr A3G inactive
CCCCCCn1c(SCC(C)C)nc2c1c(=O)[nH]c(=O)n2C	none
CCCCCCn1c(SCC(=O)OC)nc2c1c(=O)[nH]c(=O)n2C	A3G deaminase 44.9 | APOBEC3G confirm 68.1 | UDG ctr A3G inactive
Cc1csc(SCC(=O)Nc2sc3c(c2C#N)CCC3)n1	A3G deaminase 41.8 | APOBEC3G confirm inactive
COc1cccc(NC(=O)CN(C)C(=O)c2cccc(S(=O)(=O)Nc3ccc(C)cc3)c2)c1	none
O=C(O)COc1ccccc1/C=N/NC(=O)Cc1csc(Nc2cccc(C(F)(F)F)c2)n1	A3G deaminase 54.9 | APOBEC3G confirm inactive | UDG ctr A3G inactive
Cc1noc(C)c1S(=O)(=O)N1CCCC(C(=O)NCc2ccccn2)C1 (centres undefined)	A3G deaminase 49.0 | APOBEC3G confirm inactive
Cc1cc(-c2n[nH]c(=S)n2-c2ccc(F)cc2)nn1C	A3G deaminase 62.6 | APOBEC3G confirm 59.9 | UDG ctr A3G inactive
COc1cc(C(=S)N2CCN(C(c3ccccc3)c3ccccc3)CC2)cc(OC)c1O	A3G deaminase 42.5 | APOBEC3G confirm inactive | UDG ctr A3G inactive
CCc1ccc2nc3n[nH]c(N)c3cc2c1	none
O=C(CC1C(=O)NCCN1Cc1cccc(C(F)(F)F)c1)NCCc1cnccn1 (centres undefined)	none
COc1ccc(S(=O)(=O)N2CCN(C(=O)COc3ccc(C)c(C)c3)CC2)cc1OC	none
O=C1CS/C(=N\N=C\c2ccco2)N1c1ccccc1	none
COc1ccc(Cl)cc1NC(=O)c1ccccc1C	A3G deaminase 40.7 (no result: CAL PDZ FP-1) | APOBEC3G confirm inactive
O=c1[nH]c(SCc2ccccc2[N+](=O)[O-])nc2nc[nH]c12	A3G deaminase 60.6 | APOBEC3G confirm inactive | UDG ctr A3G inactive
COCCCNC(=S)NNC(=S)Nc1ccc(F)cc1F	A3G deaminase 54.8 | APOBEC3G confirm 86.5 | UDG ctr A3G inactive
CCOc1ccc(C(=O)NCC(=O)Nc2ccc3c(c2)OCO3)cc1OCC	none (no result: LANA DNA inh, Keap1-Nrf2 PPI)
S=c1nc[nH]c2c1[nH]c1ccccc12	A3G deaminase 47.8 | APOBEC3G confirm 71.3 | UDG ctr A3G inactive
Cc1ccccc1OC(C)C(=O)Nc1cccnc1 (centres undefined)	none
COc1ccc(C(=O)N2CCN(C(C)=O)CC2)cc1S(=O)(=O)N1CCOCC1	none
O=C(NC1=C(Nc2ccc(Cl)cc2)C(=O)c2ccccc2C1=O)c1ccccc1	none
Cc1ccc(NC(=O)COC(=O)C2CC(=O)N(Cc3ccccc3)C2)cc1F (centres undefined)	none (no result: CAL PDZ FP-2)
Cc1ccc(C(=O)c2c(NC(=O)CSc3nnc(N)s3)sc3c2CCCC3)cc1	A3G deaminase 45.1 | APOBEC3G confirm inactive
Cc1cccc(C)c1NC(=O)CN	none
COc1ccc(CN2CC(=O)N(c3ccccc3OC)C2=S)cc1OC	none
CCOc1ccc2nc(NC(=O)C3CSC4(C)CCC(=O)N34)sc2c1 (centres undefined)	none
c1ccc2c(c1)OCC(c1nnc3sc(-c4ccc5c(c4)OCO5)nn13)O2 (centres undefined)	A3G deaminase 57.3 | APOBEC3G confirm 47.5 | UDG ctr A3G inactive
Clc1ccccc1-c1nnc2sc(-c3ccc4c(c3)OCO4)nn12	A3G deaminase 53.1 | APOBEC3G confirm 39.5 | UDG ctr A3G inactive
O=c1c2c([N+](=O)[O-])cc([N+](=O)[O-])cc2sn1Cc1ccccc1	A3G deaminase 70.4 | APOBEC3G confirm 76.3 | UDG ctr A3G inactive
COc1ccc(CNC(=O)c2cc3ccccc3o2)cc1OC	A3G deaminase 70.9 | APOBEC3G confirm inactive | UDG ctr A3G inactive
C/C(=N\Nc1cccc2cccnc12)c1ccc(N)cc1	A3G deaminase 58.0 | APOBEC3G confirm inactive
COc1cccc(OC)c1OCCCNC1CCCC1	none
O=C(CSc1ccccc1)Nc1nnc(COc2ccc(Cl)cc2)s1	A3G deaminase 43.6 (no result: CAL PDZ FP-2) | APOBEC3G confirm 58.1 | UDG ctr A3G inactive
